In ChEMBL document CHEMBL2311425, “Histone deacetylase (HDAC) inhibitors with a novel connecting unit linker region reveal a selectivity profile for HDAC4 and HDAC5 with improved activity against chemoresistant cancer cells” (J Med Chem, 2013):

How the values were obtained:
KYSE-510 [1] = assay: Potentiation of 0.75 uM cisplatin-induced toxicity in 0.5 uM cisplatin resistant human KYSE-510 cells at 1 uM pretreated for 48 hrs followed by 0.5 uM cisplatin treatment by MTT assay; type: functional
How it was run: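 Cisplatin-resistant Kyse510 CisR (derived by weekly cycles of cisplatin over 24−30 weeks), grown in RPMI 1640 with 10% FCS at 37 °C, 5% CO₂. Test agent added 48 h before cisplatin, then 72 h further incubation. Viability by MTT (read at 544/690 nm) relative to untreated control wells. Combination index by Chou−Talalay method. Mean of three experiments.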

[2] = tested on: A2780 CisR (Homo sapiens); assay: cells; conditions: 72 h
MDA-MB-231 [3] = assay: Potentiation of […] cisplatin-induced toxicity in 1 uM cisplatin resistant human MDA-MB-231 cells at 0.5 uM pretreated for 48 hrs followed by 1 uM cisplatin treatment by MTT assay; type: functional
A2780 [4] = assay: Potentiation of 10 uM cisplatin-induced toxicity in 5 uM cisplatin resistant human A2780 cells at 1.5 uM pretreated for 48 hrs followed by 5 uM cisplatin treatment by MTT assay; type: functional
KYSE-510 [5] = assay: Potentiation of 8 uM cisplatin-induced toxicity in 0.5 uM cisplatin resistant human KYSE-510 cells at 1.5 uM pretreated for 48 hrs followed by 0.5 uM cisplatin treatment by MTT assay; type: functional
MDA-MB-231 [6] = assay: Potentiation of 40 uM cisplatin-induced toxicity in 1 uM cisplatin resistant human MDA-MB-231 cells at 1 uM pretreated for 48 hrs followed by 1 uM cisplatin treatment by MTT assay; type: functional
KYSE-510 [7] = assay: Potentiation of 0.5 uM cisplatin-induced toxicity in 0.5 uM cisplatin resistant human KYSE-510 cells at 1 uM pretreated for 48 hrs followed by 0.5 uM cisplatin treatment by MTT assay; type: functional
KYSE-510 [8] = assay: Potentiation of 1 uM cisplatin-induced toxicity in 0.5 uM cisplatin resistant human KYSE-510 cells at 0.25 uM pretreated for 48 hrs followed by 0.5 uM cisplatin treatment by MTT assay; type: functional
A2780 [9] = assay: Potentiation of 10 uM cisplatin-induced toxicity in 5 uM cisplatin resistant human A2780 cells at 0.5 uM pretreated for 48 hrs followed by 5 uM cisplatin treatment by MTT assay; type: functional
CAL-27 [10] = assay: Potentiation of 10 uM cisplatin-induced toxicity in 1 uM cisplatin resistant human CAL27 cells at 0.25 uM pretreated for 48 hrs followed by 1 uM cisplatin treatment by MTT assay; type: functional
MDA-MB-231 [11] = assay: Potentiation of 25 uM cisplatin-induced toxicity in 1 uM cisplatin resistant human MDA-MB-231 cells at 0.5 uM pretreated for 48 hrs followed by 1 uM cisplatin treatment by MTT assay; type: functional
A2780 [12] = assay: Potentiation of 5 uM cisplatin-induced toxicity in 5 uM cisplatin resistant human A2780 cells at 0.5 uM pretreated for 48 hrs followed by 5 uM cisplatin treatment by MTT assay; type: functional
A2780 [13] = assay: Potentiation of 8 uM cisplatin-induced toxicity in 5 uM cisplatin resistant human A2780 cells at 1 uM pretreated for 48 hrs followed by 5 uM cisplatin treatment by MTT assay; type: functional
A2780 [14] = assay: Potentiation of 1 uM cisplatin-induced toxicity in 5 uM cisplatin resistant human A2780 cells at 1.5 uM pretreated for 48 hrs followed by 5 uM cisplatin treatment by MTT assay; type: functional
CAL-27 [15] = assay: Potentiation of 10 uM cisplatin-induced toxicity in 1 uM cisplatin resistant human CAL27 cells at 0.5 uM pretreated for 48 hrs followed by 1 uM cisplatin treatment by MTT assay; type: functional
A2780 [16] = assay: Potentiation of 20 uM cisplatin-induced toxicity in 5 uM cisplatin resistant human A2780 cells at 0.25 uM pretreated for 48 hrs followed by 5 uM cisplatin treatment by MTT assay; type: functional
MDA-MB-231 [17] = assay: Potentiation of 5 uM cisplatin-induced toxicity in 1 uM cisplatin resistant human MDA-MB-231 cells at 1 uM pretreated for 48 hrs followed by 1 uM cisplatin treatment by MTT assay; type: functional
A2780 [18] = assay: Potentiation of 10 uM cisplatin-induced toxicity in 5 uM cisplatin resistant human A2780 cells at 1 uM pretreated for 48 hrs followed by 5 uM cisplatin treatment by MTT assay; type: functional
MDA-MB-231 [19] = assay: Potentiation of 5 uM cisplatin-induced toxicity in 1 uM cisplatin resistant human MDA-MB-231 cells at 0.5 uM pretreated for 48 hrs followed by 1 uM cisplatin treatment by MTT assay; type: functional
MDA-MB-231 [20] = assay: Cytotoxicity against cisplatin resistant human MDA-MB-231 cells after 72 hrs by MTT assay; type: functional, cell-based; conditions: MDA-MB-231, 72 h
KYSE-510 [21] = assay: Potentiation of 3.16 uM cisplatin-induced toxicity in 0.5 uM cisplatin resistant human KYSE-510 cells at 0.25 uM pretreated for 48 hrs followed by 0.5 uM cisplatin treatment by MTT assay; type: functional
Histone deacetylase 8 = molecular target: T1, Histone deacetylase 8 (Homo sapiens, UniProt Q9BY41); assay: Inhibition of human HDAC8 by fluorescence assay
T1 sequence (Q9BY41 whole entry): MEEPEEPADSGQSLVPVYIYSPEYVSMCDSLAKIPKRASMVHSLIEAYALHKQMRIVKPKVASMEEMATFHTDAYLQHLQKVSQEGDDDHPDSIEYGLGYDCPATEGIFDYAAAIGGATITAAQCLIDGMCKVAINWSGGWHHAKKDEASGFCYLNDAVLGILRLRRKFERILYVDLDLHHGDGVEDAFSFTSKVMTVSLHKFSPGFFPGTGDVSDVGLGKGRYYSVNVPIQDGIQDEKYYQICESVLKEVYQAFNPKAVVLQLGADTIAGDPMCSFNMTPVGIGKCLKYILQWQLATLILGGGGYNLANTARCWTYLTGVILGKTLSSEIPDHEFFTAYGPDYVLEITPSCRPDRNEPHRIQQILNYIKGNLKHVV

MDA-MB-231 [22] = assay: Potentiation of 10 uM cisplatin-induced toxicity in 1 uM cisplatin resistant human MDA-MB-231 cells at 0.25 uM pretreated for 48 hrs followed by 1 uM cisplatin treatment by MTT assay; type: functional
A2780 [23] = assay: Potentiation of 1 uM cisplatin-induced toxicity in 5 uM cisplatin resistant human A2780 cells at 0.25 uM pretreated for 48 hrs followed by 5 uM cisplatin treatment by MTT assay; type: functional

Cc1cc(C)cc(C(=O)NOCCCCCC(=O)NO)c1
Activity (KYSE-510 [1]): Dose-dependent effect | fractional inhibitory concentration index (FICI) (KYSE-510 [1]): 0.05 | IC50 [2]: 0.32 µM | Activity (MDA-MB-231 [3]): Dose-dependent effect | fractional inhibitory concentration index (FICI) (MDA-MB-231 [3]): 0.81 | Activity (A2780 [4]): Dose-dependent effect | fractional inhibitory concentration index (FICI) (A2780 [4]): 0.68 | Activity (KYSE-510 [5]): Dose-dependent effect | fractional inhibitory concentration index (FICI) (KYSE-510 [5]): 0.16 | Activity (MDA-MB-231 [6]): Dose-dependent effect | fractional inhibitory concentration index (FICI) (MDA-MB-231 [6]): 0.78 | Activity (KYSE-510 [7]): Dose-dependent effect | fractional inhibitory concentration index (FICI) (KYSE-510 [7]): 0.08 | Activity (KYSE-510 [8]): Dose-dependent effect | fractional inhibitory concentration index (FICI) (KYSE-510 [8]): 0.13 | Activity (A2780 [9]): Dose-dependent effect | fractional inhibitory concentration index (FICI) (A2780 [9]): 0.69 | Activity (CAL-27 [10]): Dose-dependent effect | fractional inhibitory concentration index (FICI) (CAL-27 [10]): 0.85 | Activity (MDA-MB-231 [11]): Dose-dependent effect | fractional inhibitory concentration index (FICI) (MDA-MB-231 [11]): 0.79 | Activity (A2780 [12]): Dose-dependent effect | fractional inhibitory concentration index (FICI) (A2780 [12]): 0.73 | Activity (A2780 [13]): Dose-dependent effect | fractional inhibitory concentration index (FICI) (A2780 [13]): 0.59 | Activity (A2780 [14]): Dose-dependent effect | fractional inhibitory concentration index (FICI) (A2780 [14]): 0.97 | Activity (CAL-27 [15]): Dose-dependent effect | fractional inhibitory concentration index (FICI) (CAL-27 [15]): 0.41 | Activity (A2780 [16]): Dose-dependent effect | fractional inhibitory concentration index (FICI) (A2780 [16]): 0.76 | Activity (MDA-MB-231 [17]): Dose-dependent effect | Activity (A2780 [18]): Dose-dependent effect | fractional inhibitory concentration index (FICI) (A2780 [18]): 0.61 | Activity (MDA-MB-231 [19]): Dose-dependent effect | fractional inhibitory concentration index (FICI) (MDA-MB-231 [19]): <0.2 | IC50 (MDA-MB-231 [20]): 1.68 µM | Activity (KYSE-510 [21]): Dose-dependent effect | fractional inhibitory concentration index (FICI) (KYSE-510 [21]): 0.18 | IC50 (Histone deacetylase 8): 1.28 µM | Activity (MDA-MB-231 [22]): Dose-dependent effect | Activity (A2780 [23]): Dose-dependent effect
